The values below come from ChEMBL document CHEMBL1140127, “Enantiomeric propanolamines as selective N-methyl-D-aspartate 2B receptor antagonists” (J Med Chem, 2008).

SMILES strings stand for the structures. Activity calls are given as the source filed them. The calls are words filed in the database; no cut-off is given here. Some results are limits rather than exact numbers.

Data set [1] deals with Voltage-gated inwardly rectifying potassium channel KCNH2 (Homo sapiens, UniProt Q12809). Briefly: (§1) Displacement of [3H]astemizole from human ERG expressed in HEK293 cells. A general note: Displacement assays read how much labelled ligand stays bound in the presence of the test substance.
In data set [2] the target is hERG (KCNH2) (Homo sapiens, UniProt Q12809). The data set is described as §1. The conditions noted are these: human, HEK293 cells expressing human ERG, probe [3H]astemizole.
In data set [3] the target is Sodium-dependent dopamine transporter (Homo sapiens, UniProt Q01959). Briefly: Binding affinity to dopamine transporter.
In data set [4] the test system is Cortical neurone. Briefly: Neuroprotective effect against NMDA-induced toxicity in Sprague-Dawley rat cultured cortical neurons assessed as LDH release pretreated 15 mins before NMDA treatment assessed after 16 to 24 hrs by spectrophotometry. The class given is functional. The gist of the method: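 Rat cortical cultures (E16–E19) used at 9–12 days. Cells pretreated 15 min in ACSF at pH 7.6, then exposed 10 min at room temperature to 100 μM NMDA plus 10 μM glycine with compound present. Washed with D-APV/CNQX. LDH release measured 16–24 h later as a fraction of total. Scaled between the D-APV minimum and the NMDA maximum; cultures with <10% death discarded.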
Background: LDH in the medium is a marker of cell lysis.

Data set [5] relates to Rattus norvegicus. Briefly: Effect on locomotor activity in Sprague-Dawley rat at 300 mg/kg, ip. The class given is functional, organism-based. Details: dose 300 mg/kg. The gist of the method: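 Sprague–Dawley rats, 100–200 g, habituated to the room for ≥30 min. Basal activity recorded for 1 h in infrared photobeam activity chambers. Animals then dosed ip and returned to the chamber for 2 h; total horizontal activity recorded. Daily controls were vehicle (negative) and 0.3 mg/kg MK-801 ip in saline (positive). ANOVA with Dunnett's post hoc test.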

Data set [6] is described as follows: Protein binding in mouse plasma. It is filed as ADME, cell-free. The conditions noted are these: read-out: PPB (converted).
Data set [7] addresses T1, Adrenergic receptor alpha-1 (Rattus norvegicus, UniProt P15823+P23944+P43140).
T1 sequence (P15823 whole entry): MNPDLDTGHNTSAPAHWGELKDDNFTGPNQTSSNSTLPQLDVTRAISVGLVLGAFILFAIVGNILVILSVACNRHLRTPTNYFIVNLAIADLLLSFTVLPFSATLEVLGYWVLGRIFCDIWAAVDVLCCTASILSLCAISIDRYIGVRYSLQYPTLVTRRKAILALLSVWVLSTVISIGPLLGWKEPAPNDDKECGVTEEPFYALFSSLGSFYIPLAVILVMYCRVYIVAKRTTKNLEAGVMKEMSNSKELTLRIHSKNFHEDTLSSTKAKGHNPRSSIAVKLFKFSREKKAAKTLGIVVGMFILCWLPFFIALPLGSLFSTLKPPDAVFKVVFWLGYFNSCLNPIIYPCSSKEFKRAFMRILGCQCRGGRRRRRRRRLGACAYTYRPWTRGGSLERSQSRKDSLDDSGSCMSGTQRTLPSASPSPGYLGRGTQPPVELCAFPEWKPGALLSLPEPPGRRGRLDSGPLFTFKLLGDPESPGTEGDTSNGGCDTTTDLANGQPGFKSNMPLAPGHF
T1 sequence (P23944 whole entry): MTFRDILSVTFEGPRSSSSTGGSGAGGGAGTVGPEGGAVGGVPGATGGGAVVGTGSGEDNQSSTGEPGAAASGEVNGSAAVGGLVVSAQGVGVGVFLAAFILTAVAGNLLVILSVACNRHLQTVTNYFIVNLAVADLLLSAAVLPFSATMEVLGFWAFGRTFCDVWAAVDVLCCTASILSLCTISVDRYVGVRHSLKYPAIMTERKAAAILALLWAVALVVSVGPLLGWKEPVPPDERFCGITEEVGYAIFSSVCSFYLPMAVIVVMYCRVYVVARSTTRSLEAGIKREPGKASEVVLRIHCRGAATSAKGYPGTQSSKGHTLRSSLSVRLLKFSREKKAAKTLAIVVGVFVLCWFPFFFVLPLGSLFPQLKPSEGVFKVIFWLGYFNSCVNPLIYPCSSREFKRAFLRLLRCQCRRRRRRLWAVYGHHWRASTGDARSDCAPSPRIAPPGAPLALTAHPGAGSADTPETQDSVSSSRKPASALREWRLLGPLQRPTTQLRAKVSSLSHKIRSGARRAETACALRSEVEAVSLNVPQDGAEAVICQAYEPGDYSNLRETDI
T1 sequence (P43140 whole entry): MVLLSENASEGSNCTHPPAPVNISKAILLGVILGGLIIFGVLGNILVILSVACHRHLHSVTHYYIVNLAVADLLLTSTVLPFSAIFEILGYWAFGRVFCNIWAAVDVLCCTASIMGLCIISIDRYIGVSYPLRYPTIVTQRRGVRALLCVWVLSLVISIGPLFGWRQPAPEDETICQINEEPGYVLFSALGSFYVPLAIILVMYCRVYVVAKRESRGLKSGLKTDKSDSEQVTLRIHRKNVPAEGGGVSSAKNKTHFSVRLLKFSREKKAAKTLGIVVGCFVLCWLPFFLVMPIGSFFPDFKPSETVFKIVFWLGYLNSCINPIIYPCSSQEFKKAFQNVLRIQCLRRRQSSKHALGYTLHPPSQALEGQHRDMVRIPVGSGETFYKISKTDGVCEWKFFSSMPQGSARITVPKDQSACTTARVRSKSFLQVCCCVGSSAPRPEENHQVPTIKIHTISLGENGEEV
Description: Displacement of [3H]prazosin from alpha1 adrenergic receptor in rat brain. The class given is tissue-based. The gist of the method:
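Rat brain membranes; displacement of [3H]-prazosin at 4–6 concentrations, each point in duplicate. IC50 from displacement curves fitted by nonlinear least-squares regression.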

In data set [8] the target is Sodium-dependent serotonin transporter (Homo sapiens, UniProt P31645). Briefly: Binding affinity to serotonin transporter.
In data set [9] the target is Glutamate NMDA receptor; Grin1/Grin2b (Rattus norvegicus, UniProt P35439+Q00960). Briefly: Inhibition of rat recombinant NR1/NR2B receptor expressed in Xenopus oocytes assessed as inhibition of glutamate and glycine-induced evoked current by two electrode voltage clamp method. The class given is cell-based, Oocyte. Background: Two-electrode voltage clamp is typically applied to oocytes expressing channels or transporters.

Data set [10] has as its target Ionotropic glutamate receptor NMDA 1/2D (Rattus norvegicus) (UniProt P35439+Q62645). Briefly: Inhibition of rat recombinant NR1/NR2D receptor expressed in Xenopus oocytes assessed as inhibition of glutamate and glycine-induced evoked current at 3uM by two electrode voltage clamp method. It is filed as cell-based. The conditions noted are these: Oocyte.
The target of data set [11] is Glutamate receptor 3 (Rattus norvegicus) (UniProt P19492). Description: Inhibition of rat recombinant GluR3 expressed in Xenopus oocytes assessed as inhibition of kainate-induced evoked current at 3 uM by two electrode voltage clamp method. It is filed as cell-based. The conditions noted are these: Oocyte. The method in brief:
(§2)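 Xenopus oocytes injected with 5–10 ng rat receptor cRNA and kept in Barth's solution at 18 °C. Two-electrode voltage clamp at −40 mV and 23 °C, 2–7 days after injection, in 90 NaCl/1 KCl/10 HEPES/0.5 BaCl2 mM at pH 7.3 or 7.6. Agonists: 50 μM kainate for GluR3, GluR4 and GluR2/3; 3 nM domoate for GluR6; 100 μM AMPA for GluR6/KA1. Current expressed as % of control; paired t test.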

Data set [12] concerns the target Glutamate receptor 2 (Rattus norvegicus) (UniProt P19491). Description: Inhibition of rat recombinant GluR2/GluR3 expressed in Xenopus oocytes assessed as inhibition of kainate-induced evoked current at 3 uM by two electrode voltage clamp method. It is filed as cell-based. The conditions noted are these: Oocyte. The gist of the method:
as §2

The species entered for data set [13] is Mus musculus. Description: Inhibition of mouse NR2B(deltaATD) mutant receptor.
Data set [14] relates to Neuron. Description: Inhibition of voltage-gated potassium current in E17 Sprague-Dawley rat neurons at 3 uM by whole cell patch clamp method. The class given is functional.

Glutamate receptor 3 (Rattus norvegicus), sequence (P19492 whole entry): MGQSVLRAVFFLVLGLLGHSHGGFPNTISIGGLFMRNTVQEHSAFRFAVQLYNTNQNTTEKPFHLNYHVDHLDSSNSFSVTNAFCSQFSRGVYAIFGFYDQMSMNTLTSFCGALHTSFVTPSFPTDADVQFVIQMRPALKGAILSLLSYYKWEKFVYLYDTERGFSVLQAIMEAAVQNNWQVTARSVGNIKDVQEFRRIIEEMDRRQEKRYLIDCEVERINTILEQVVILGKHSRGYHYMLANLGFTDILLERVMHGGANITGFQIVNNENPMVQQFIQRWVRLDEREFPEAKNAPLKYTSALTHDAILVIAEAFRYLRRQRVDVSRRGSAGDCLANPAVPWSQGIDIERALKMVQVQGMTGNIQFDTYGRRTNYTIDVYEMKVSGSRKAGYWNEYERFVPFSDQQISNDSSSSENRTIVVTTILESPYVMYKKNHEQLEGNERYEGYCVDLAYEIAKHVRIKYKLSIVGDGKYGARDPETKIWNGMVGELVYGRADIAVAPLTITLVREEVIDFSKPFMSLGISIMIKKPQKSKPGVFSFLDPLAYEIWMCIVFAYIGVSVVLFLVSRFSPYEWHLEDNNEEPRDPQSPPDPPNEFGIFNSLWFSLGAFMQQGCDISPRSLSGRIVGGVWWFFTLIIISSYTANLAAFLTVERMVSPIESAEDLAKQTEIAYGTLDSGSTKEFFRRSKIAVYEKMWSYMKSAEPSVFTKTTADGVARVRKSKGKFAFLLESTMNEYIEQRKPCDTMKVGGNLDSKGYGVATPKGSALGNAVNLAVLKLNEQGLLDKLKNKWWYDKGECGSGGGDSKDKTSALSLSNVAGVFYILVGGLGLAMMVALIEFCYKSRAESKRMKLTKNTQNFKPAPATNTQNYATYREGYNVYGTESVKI
Sodium-dependent dopamine transporter, sequence (Q01959 whole entry): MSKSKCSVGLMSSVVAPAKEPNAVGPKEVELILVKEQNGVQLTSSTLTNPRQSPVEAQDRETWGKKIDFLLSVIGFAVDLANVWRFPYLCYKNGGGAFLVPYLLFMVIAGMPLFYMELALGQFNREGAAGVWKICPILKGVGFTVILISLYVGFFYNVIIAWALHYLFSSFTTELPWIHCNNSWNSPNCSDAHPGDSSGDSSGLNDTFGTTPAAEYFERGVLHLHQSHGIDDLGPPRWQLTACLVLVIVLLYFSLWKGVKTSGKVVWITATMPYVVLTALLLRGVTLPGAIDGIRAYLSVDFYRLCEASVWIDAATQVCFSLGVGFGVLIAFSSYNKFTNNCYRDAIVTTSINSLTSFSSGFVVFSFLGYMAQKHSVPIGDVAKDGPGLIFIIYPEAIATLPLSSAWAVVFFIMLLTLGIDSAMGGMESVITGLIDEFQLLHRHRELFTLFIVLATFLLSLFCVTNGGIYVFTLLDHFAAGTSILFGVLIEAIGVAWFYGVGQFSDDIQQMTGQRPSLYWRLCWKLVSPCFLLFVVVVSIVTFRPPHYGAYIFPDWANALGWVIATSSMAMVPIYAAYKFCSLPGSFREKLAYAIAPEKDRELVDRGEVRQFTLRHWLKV
Glutamate receptor 2 (Rattus norvegicus), sequence (P19491 whole entry): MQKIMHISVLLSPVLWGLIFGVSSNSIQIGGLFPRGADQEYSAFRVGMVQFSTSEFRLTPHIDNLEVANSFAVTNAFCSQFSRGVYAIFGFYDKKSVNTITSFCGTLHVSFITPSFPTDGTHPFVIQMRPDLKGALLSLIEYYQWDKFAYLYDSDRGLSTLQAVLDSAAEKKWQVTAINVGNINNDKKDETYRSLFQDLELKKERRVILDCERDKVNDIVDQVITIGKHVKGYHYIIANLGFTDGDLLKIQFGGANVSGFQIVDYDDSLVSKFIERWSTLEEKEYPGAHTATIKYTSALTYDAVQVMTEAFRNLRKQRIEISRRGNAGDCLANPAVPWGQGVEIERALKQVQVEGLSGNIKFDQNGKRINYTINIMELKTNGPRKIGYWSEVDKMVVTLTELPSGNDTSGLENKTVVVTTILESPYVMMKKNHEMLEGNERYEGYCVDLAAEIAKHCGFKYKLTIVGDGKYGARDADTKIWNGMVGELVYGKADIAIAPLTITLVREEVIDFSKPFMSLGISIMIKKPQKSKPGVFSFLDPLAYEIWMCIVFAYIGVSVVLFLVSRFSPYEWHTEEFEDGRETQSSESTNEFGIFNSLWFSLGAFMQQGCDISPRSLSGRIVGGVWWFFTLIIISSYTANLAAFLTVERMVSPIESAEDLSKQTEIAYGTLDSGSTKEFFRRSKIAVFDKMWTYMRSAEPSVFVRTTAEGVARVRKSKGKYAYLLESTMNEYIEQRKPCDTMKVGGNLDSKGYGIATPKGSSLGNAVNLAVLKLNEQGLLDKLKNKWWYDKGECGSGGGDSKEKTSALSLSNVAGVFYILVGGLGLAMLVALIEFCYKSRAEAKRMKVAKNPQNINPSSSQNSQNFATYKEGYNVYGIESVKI
Voltage-gated inwardly rectifying potassium channel KCNH2, sequence (Q12809 whole entry): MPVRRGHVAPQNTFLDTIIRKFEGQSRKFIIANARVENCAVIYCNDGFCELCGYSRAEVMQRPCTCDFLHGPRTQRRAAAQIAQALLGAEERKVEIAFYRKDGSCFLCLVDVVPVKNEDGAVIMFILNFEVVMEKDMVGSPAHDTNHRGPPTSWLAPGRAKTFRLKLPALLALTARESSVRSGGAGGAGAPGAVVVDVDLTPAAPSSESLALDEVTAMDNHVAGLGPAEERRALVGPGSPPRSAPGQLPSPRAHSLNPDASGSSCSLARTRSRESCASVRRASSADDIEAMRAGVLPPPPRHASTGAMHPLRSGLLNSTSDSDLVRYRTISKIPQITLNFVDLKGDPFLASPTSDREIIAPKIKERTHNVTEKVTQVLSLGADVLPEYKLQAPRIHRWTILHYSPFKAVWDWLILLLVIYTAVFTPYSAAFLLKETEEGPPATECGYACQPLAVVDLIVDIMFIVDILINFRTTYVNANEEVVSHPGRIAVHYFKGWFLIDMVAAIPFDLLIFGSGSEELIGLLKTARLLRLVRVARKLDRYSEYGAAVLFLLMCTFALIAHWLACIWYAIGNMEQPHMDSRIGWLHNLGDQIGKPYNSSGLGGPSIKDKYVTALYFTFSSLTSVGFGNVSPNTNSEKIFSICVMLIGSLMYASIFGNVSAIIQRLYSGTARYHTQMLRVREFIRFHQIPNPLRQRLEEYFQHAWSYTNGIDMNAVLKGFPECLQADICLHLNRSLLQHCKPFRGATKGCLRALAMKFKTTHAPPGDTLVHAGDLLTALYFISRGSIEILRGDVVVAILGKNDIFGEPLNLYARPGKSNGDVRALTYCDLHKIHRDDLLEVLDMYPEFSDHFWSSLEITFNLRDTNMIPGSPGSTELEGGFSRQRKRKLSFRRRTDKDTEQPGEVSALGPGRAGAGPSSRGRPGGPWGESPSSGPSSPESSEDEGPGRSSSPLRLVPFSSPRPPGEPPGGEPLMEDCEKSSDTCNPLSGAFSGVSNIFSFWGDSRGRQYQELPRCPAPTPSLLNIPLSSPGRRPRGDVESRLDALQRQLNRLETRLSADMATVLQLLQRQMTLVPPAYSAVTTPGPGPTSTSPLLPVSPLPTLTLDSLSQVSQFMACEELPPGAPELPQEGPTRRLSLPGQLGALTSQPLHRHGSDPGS
hERG (KCNH2), sequence (Q12809 whole entry): as above

Broadly, the IC50 is the point on the concentration scale where inhibition reaches its midpoint. The IC20 is the concentration at which the effect reaches the 20% level. A high value points to a need for much substance. As to `CS(=O)(=O)Nc1ccc(OC[C@@H](O)CNCCc2ccc(Cl)c(Cl)c2)cc1`, the IC50 in [1] is 730 nM; in data set [3], 500 nM; in data set [7], 2400 nM; in [8] it was greater than 3000 nM; in data set [9] it was 50 nM. Further, the IC20 in data set [2] was greater than 174 nM. Also, the Activity result in data set [4] was “Dose-dependent effect”; in data set [14] it was 0.72 nanoampere. The result in data set [5], in data set [10], in data set [11], in data set [12] and in data set [13] was inactive. The fraction unbound in data set [6] was 0.12.
